Measured values reported in ChEMBL document CHEMBL4699581, “Design, synthesis, and biological evaluation of N-arylpiperazine derivatives as interferon inducers” (Bioorg Med Chem Lett, 2020).
Active and inactive are the calls of the source. No cut-off for these calls is given here.

How the values were obtained:
Assay type in all cases: cell-based
THP-1 [1] = experiment: Induction of type-1 IFN signalling in human THP-1 cells assessed as increase in IFN-stimulated IRF7 mRNA expression at 50 uM by qPCR analysis; settings: filed as activator
THP-1 [2] = experiment: Induction of type-1 IFN signalling in human THP-1 cells assessed as increase in IFN-stimulated IFIT3 mRNA expression at 50 uM by qPCR analysis; settings: filed as activator
THP-1 [3] = experiment: Cytotoxicity against human THP-1 cells assessed as cell viability at 2.5 to 40 uM; settings: thp-1, 40 µM, dose 2.5-40 µM
In short: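 THP-1 viability was tested across a range of treatment concentrations up to 40 µM, alongside the ISRE reporter dose-response.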

[4] = Induction of type-1 IFN signalling in human THP-1 cells assessed as increase in type-1 IFN-induced ISG54-ISRE promoter activity by measuring increase in transcriptional activity of luciferase reporter gene by secreted luciferase reporter gene assay
In short: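 The THP-1 secreted-luciferase ISRE reporter (ISG54 minimal promoter plus five ISREs) was tested across a dose range. Luminescence was read as fold change over control. EC50 was calculated and Emax was interpolated from the dose-response curve.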

THP-1 [5] = experiment: Induction of type-1 IFN signalling in human THP-1 cells assessed as increase in IP-10 secretion at 20 uM by ELISA; settings: filed as activator
In short: (§1)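 IFNβ and IP-10 released extracellularly from treated THP-1 cells were quantified by ELISA.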

THP-1 [6] = experiment: Induction of type-1 IFN signalling in human THP-1 cells assessed as increase in IFN-stimulated IFNbeta mRNA expression at 50 uM by qPCR analysis; settings: filed as activator
THP-1 [7] = experiment: Induction of type-1 IFN signalling in human THP-1 cells assessed as increase in IFN-stimulated CXCL10 mRNA expression at 50 uM by qPCR analysis; settings: filed as activator
[8] = Cytotoxicity against human THP-1 cells assessed as cell viability at 40 uM relative to control; settings: read-out: Activity
In short: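 THP-1 viability was measured in parallel with the ISRE reporter readout after treatment with 40 μM of each compound. Results are given as mean ± standard deviation.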

THP-1 [9] = experiment: Induction of type-1 IFN signalling in human THP-1 cells assessed as increase in IFNbeta secretion at 20 uM by ELISA; settings: filed as activator; in short: as §1
THP-1 [10] = experiment: Induction of type-1 IFN signalling in human THP-1 cells assessed as increase in type-1 interferon-induced ISG54-ISRE promoter activity by measuring increase in transcriptional activity of luciferase reporter gene at 40 uM by secreted luciferase reporter gene assay relative to control; settings: filed as activator
In short: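 THP-1 monocytes carry an ISRE reporter (ISG54 minimal promoter with five ISRE elements) that drives a secreted luciferase. Each compound was tested at 40 μM. Luminescence was read and expressed as relative units normalized to a DMSO control, as mean ± standard deviation.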

THP-1 [11] = experiment: Induction of type-1 IFN signalling in human THP-1 cells assessed as increase in IFN-stimulated OAS1 mRNA expression at 50 uM by qPCR analysis; settings: filed as activator

SMILES | viability at 40 µM [8] | Activity (THP-1 [10]) | also measured
COc1cc(CC(=O)N2CCN(c3cccc(Cl)c3Cl)CC2)cc(OC)c1OC | 98% | 5.2 RU | Activity (THP-1 [1]): Active; Activity (THP-1 [2]): Active; Activity (THP-1 [3]): Non-Toxic; EC50 [4]: 13.1 µM; Activity (THP-1 [5]): Active; Activity (THP-1 [6]): Active; Activity (THP-1 [7]): Active; Activity (THP-1 [9]): Active; Activity (THP-1 [11]): Active
O=C(Nc1cccc(OC(F)(F)F)c1)N1CCN(c2cccc(Cl)c2Cl)CC1 | 70% | 3 RU | –
O=C(c1cnccn1)N1CCN(c2cccc(Cl)c2Cl)CC1 | 89% | 2.5 RU | –
O=C(c1ccc(C(F)(F)F)cc1)N1CCN(c2cccc(Cl)c2Cl)CC1 | 90% | 1.8 RU | –
S=C(Nc1ccc(Cl)cc1)N1CCN(c2cccc(Cl)c2Cl)CC1 | 99% | 1.2 RU | –
Fc1ccc(NC(=S)N2CCN(c3cccc(Cl)c3Cl)CC2)cc1 | 81% | 1.3 RU | –
O=C(Nc1cccc(C(F)(F)F)c1)N1CCN(c2cccc(Cl)c2Cl)CC1 | 76% | 3.3 RU | –
Cc1cc([N+](=O)[O-])ccc1C(=O)N1CCN(c2cccc(Cl)c2Cl)CC1 | 84% | 1.4 RU | –
COc1cc(OC)cc(C(=O)N2CCN(c3cccc(Cl)c3Cl)CC2)c1 | 83% | 1.9 RU | –
O=C(c1ccc(Cl)cc1Cl)N1CCN(c2cccc(Cl)c2Cl)CC1 | 86% | 2.3 RU | –
CCCCCCCCCCCCC(=O)N1CCN(c2cccc(Cl)c2Cl)CC1 | 89% | 1.3 RU | –
O=C(Nc1ccc([N+](=O)[O-])cc1)N1CCN(c2cccc(Cl)c2Cl)CC1 | 90% | 1 RU | –
O=C(Nc1ccc(OC(F)(F)F)cc1)N1CCN(c2cccc(Cl)c2Cl)CC1 | 96% | 4.2 RU | –
COc1cccc(NC(=O)N2CCN(c3cccc(Cl)c3Cl)CC2)c1 | 87% | 2.7 RU | –
S=C(Nc1ccc(Br)cc1)N1CCN(c2cccc(Cl)c2Cl)CC1 | 46% | 0.4 RU | –
S=C(Nc1cccc(Br)c1)N1CCN(c2cccc(Cl)c2Cl)CC1 | 85% | 1.5 RU | –
O=C(Nc1ccc(C(F)(F)F)cc1)N1CCN(c2cccc(Cl)c2Cl)CC1 | 61% | 3.9 RU | –
O=C(c1cccc(C(F)(F)F)c1)N1CCN(c2cccc(Cl)c2Cl)CC1 | 105% | 2.8 RU | –
O=C(CCc1ccccc1C(F)(F)F)N1CCN(c2cccc(Cl)c2Cl)CC1 | 96% | 2.5 RU | –
O=C(Cc1cc(F)c(F)cc1F)N1CCN(c2cccc(Cl)c2Cl)CC1 | 101% | 2.8 RU | –
COc1ccc(C(=O)N2CCN(c3cccc(Cl)c3Cl)CC2)cc1 | 81% | 3.7 RU | –
COc1ccc(NC(=O)N2CCN(c3cccc(Cl)c3Cl)CC2)cc1 | 98% | 3.3 RU | –
O=[N+]([O-])c1ccc(NC(=S)N2CCN(c3cccc(Cl)c3Cl)CC2)cc1 | 97% | 1.1 RU | –
O=C(Nc1ccc(F)cc1)N1CCN(c2cccc(Cl)c2Cl)CC1 | 95% | 2.1 RU | –
CC(C)NC(=S)N1CCN(c2cccc(Cl)c2Cl)CC1 | 84% | 1.2 RU | –
